From PubChem
LANA-H2B inh: blocks KSHV LANA binding to histone H2A/H2B; inhibition, % (concentration not given with the values); AID 2629; Q9QR71; cell-free LANA-H2A/H2B peptide, fluorescence polarization; hit rate 0.6% among 320,000; in the data active = inhibition mostly above about 10%, no sharp cut-off; inactive = mostly below about 6.7%
ARFGAP1 inhibitor: inhibits rat ARF GTPase activating protein 1 | inhibition, % at 16.5 µM | Q62848 | Arfgap1-stimulated ARF1 GTP hydrolysis, GDP FP detection | hit rate 0.26% among 360,000;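 active = inhibition above a per-plate limit, mean inhibition of low control wells plus 3 SD, cut at about 25% in these data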
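Material – truncated rat Arfgap1 GAP domain · Buffer or medium – HEPES-based buffer, pH 7.5 · Reagent – human ARF1(Δ1-17)-GTP substrate · Dosing – 16.5 µM single point, 1.26% DMSO · Schedule – GTP hydrolysis reaction 2 h at 25 °C · Technique – GDP detection by fluorescence polarization · Benchmarks – No-Arfgap1 wells (100%) versus DMSO full-reaction wells (0%) · Repeats – single replicate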
ASAP1 inh: blocks human ASAP1-stimulated Arf1 GTP hydrolysis; GDP FP detection; inhibition, % at 16.5 µM; hit rate 0.19% among 360,000; in the data active = inhibition above about 25%
Target sequence (Q9ULH1 325-724 limits assumed): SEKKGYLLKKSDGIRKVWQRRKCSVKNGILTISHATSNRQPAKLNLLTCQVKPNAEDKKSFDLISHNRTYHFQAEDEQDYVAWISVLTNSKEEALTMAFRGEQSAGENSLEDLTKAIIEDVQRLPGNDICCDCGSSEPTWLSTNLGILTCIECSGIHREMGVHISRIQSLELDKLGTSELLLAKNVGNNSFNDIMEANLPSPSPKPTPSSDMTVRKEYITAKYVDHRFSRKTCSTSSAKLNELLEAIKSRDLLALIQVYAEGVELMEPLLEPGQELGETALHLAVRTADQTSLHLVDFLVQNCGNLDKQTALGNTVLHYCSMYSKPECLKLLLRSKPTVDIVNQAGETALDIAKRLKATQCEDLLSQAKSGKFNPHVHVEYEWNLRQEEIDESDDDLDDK
proCasp3 act: procaspase-3 (human) activation | P42574 | hit rate 0.11% among 330,000 | AID 463141 | recombinant procaspase-3 D3A, Ac-DEVD-pNA absorbance 405 nm | activation, % at 8.5 µM;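 active = activation above the mean of all tested compounds plus 3 SD, cut at about 21% in these data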
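Technique: 405 nm absorbance of p-nitroaniline, reads at 0 and 120 min; Test system: Procaspase-3 D3A mutant; Incubation: 1 h enzyme-compound preincubation, then 2 h substrate reaction, 25 °C; Repeats: singlicate, each compound tested once; Benchmarks: low control DMSO wells, high control DMSO plus 5 µM PC-3 D3A.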
Yeast superoxide: lowers age-related superoxide in aged yeast cells; hit rate 0.18% among 330,000; superoxide response (% of plate mean), % at 10 µM; AID 2690; S. cerevisiae aged cells, superoxide DHE fluorescence; stronger effect = lower value;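 active = superoxide response under a set limit, about three screen SD below normal, cut at about 65% in these data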;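 note: yeast aged for seven days with compound at 30 °C before DHE staining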
proCasp7 act: activates human procaspase-7, counter-screen for procaspase-3 activators. hit rate 0.093% among 330,000. recombinant procaspase-7, Ac-DEVD-pNA absorbance 405 nm; D23A/D198A/D206A triple mutant, cannot self-cleave; scale: DMSO 0, 5 µM enzyme 100. AID 463210. P55210. activation, % at 8.5 µM;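 active = percent activation above the screen-wide mean plus 3 SD, cut at about 25% in these data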
Target sequence (P55210 whole entry D23A/D198A/D206A): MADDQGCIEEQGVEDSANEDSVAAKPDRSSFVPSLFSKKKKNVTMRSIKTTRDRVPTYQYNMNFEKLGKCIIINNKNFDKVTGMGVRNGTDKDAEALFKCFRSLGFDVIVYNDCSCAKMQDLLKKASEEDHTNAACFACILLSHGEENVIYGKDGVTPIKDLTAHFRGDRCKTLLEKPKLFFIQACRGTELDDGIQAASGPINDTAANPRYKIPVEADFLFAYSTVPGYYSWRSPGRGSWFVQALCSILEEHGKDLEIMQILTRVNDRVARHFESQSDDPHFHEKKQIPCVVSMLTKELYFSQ
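Assay system: Uncleavable procaspase-7 mutant enzyme | Input: 2 µM procaspase-7 mutant as dispensed | Timing: 1 h compound preincubation, 2 h substrate cleavage, 25 °C | Repeats: One well per compound | Control set: DMSO wells as 0%, DMSO with 5 µM added PC-7 as 100% | Technique: Epi-absorbance of released pNA at 405 nm, two timepoints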
Each line names hits and unclear results; the compound was inactive in the other large screens; ! = a repeat was not active. A selection: hits, their analogues and other compounds. The true share with any hit is near 1.2%.

COc1ccc(CCN2CC(C(=O)N(C)CCOc3ccccc3)CCC2=O)cc1 (stereo not drawn)	none
CC(C)c1ccc(NC(=O)CSc2nc3ccccc3nc2N2CCCC2)cc1	none
CCN=C1NC(CCc2ccccc2)C(C(=O)OC)=C(C)N1Cc1ccccc1C(F)(F)F (stereo not drawn)	none (no result: LANA-H2B inh, proCasp3 act, Yeast superoxide, proCasp7 act)
COC(=O)c1c(NC(=O)C(=O)N2CCOCC2)sc2c1CCC2	LANA-H2B inh 13
COc1ccc(Cn2c(N)c(C#N)c3nc4ccccc4nc32)cc1	none
O=C1C(F)=CC(COC(c2ccccc2)(c2ccccc2)c2ccccc2)OC1n1cc(F)c(=O)[nH]c1=O (stereo not drawn)	none (no result: LANA-H2B inh, proCasp3 act, Yeast superoxide, proCasp7 act)
CC(=O)c1cnc(-c2ccccn2)s1	LANA-H2B inh 18
CCCc1c(-c2cccc(Br)c2)ncn1CCc1ccccc1OC	none (no result: LANA-H2B inh, proCasp3 act, Yeast superoxide, proCasp7 act)
COc1ccccc1N1CCN(C2CCCN(C(=O)c3cc(C4CC4)on3)C2)CC1 (stereo not drawn)	none
COc1ccc(NC(=O)CN(C)C(=O)/C=C/c2ccc(S(=O)(=O)N3CCCCCC3)cc2)cc1	LANA-H2B inh 110
COc1ccc(OC)c(NC(=O)Cn2cccc2)c1	LANA-H2B inh 17 (no result: ARFGAP1 inhibitor, ASAP1 inh)
CN(C)Cc1c(C(C)(C)O)[nH]c2ccccc12	none (no result: LANA-H2B inh, proCasp3 act, Yeast superoxide, proCasp7 act)
CCCCN1C(=O)C(CC(=O)NCCCN(C)C)CC(C(=O)N2CCOCC2)=C1C (stereo not drawn)	none (no result: LANA-H2B inh, proCasp3 act, Yeast superoxide, proCasp7 act)
CCCCCCOc1ccc(N2C(=O)CC(SC(=NCC)NCC)C2=O)cc1 (stereo not drawn)	Yeast superoxide 65
O=C(N[C@@H](Cc1cccnc1)C(=O)N1CCC[C@H]1C(=O)NCCc1ccccc1Cl)c1cccs1	none (no result: LANA-H2B inh, proCasp3 act, Yeast superoxide, proCasp7 act)
COc1cc(CNCc2ccc(OC)c(OC)c2OC)cc(OC)c1	LANA-H2B inh 37
COc1ccc(CCNC(=O)CC2C(=O)NCCN2CC(C)(C)C)cc1 (stereo not drawn)	none
Cc1nnc(NC(=O)c2ccc(S(=O)(=O)N3CCCCC3C)cc2)o1 (stereo not drawn)	none
CN(C)CCNC(=O)C(=O)Nc1cc2c3c(c1)CCN3C(=O)CC2	LANA-H2B inh 17
CCOC(=O)c1c(NC(=O)CSc2nnc(-c3cccc(C)c3)n2CC)sc(C(C)=O)c1C	none
Cc1cc(OCCn2ccnc2)cc(C)c1Cl	none
O=C(Cc1ccc(Cl)cc1)NNc1c(F)c(F)cc(F)c1F	LANA-H2B inh 27
Cc1ccc(SCc2cc(=O)[nH]c(N3CCOCC3)n2)cc1	LANA-H2B inh 17
Cc1cccc(C)c1OCc1cc(C(=O)NC2CCC(O)CC2)no1 (stereo not drawn)	LANA-H2B inh 21
COC(=O)c1ccccc1NC1CC(=O)N(c2c(C)cccc2C)C1=O (stereo not drawn)	LANA-H2B inh 96
Cc1cccc(C)c1OCc1cc(C(=O)NC2CCC2)no1	none
CS(=O)(=O)N1CCN(c2ccc(NC(=O)C(c3ccccc3)c3ccccc3)cc2)CC1	none
O=C(O)CCC(=O)Nc1cc(C(F)(F)F)cc(C(F)(F)F)c1	none
CC(NC(=O)COC(=O)C1CCN(c2ccc(C(F)(F)F)cn2)CC1)c1ccc(F)cc1 (stereo not drawn)	LANA-H2B inh 17
C=CCN1C(=O)/C(=C/c2ccc(OC)cc2)S/C1=N/c1nccs1	none
COCCC1CCCCN1C(=O)c1cccc(OC2CCN(S(C)(=O)=O)CC2)c1 (stereo not drawn)	LANA-H2B inh 17 (no result: proCasp3 act, proCasp7 act)
CCOC(=O)c1c(NC(=O)CSc2nnc(-c3ccccc3)n2CC)sc(C(C)=O)c1C	LANA-H2B inh 23
CC(C)(c1ccc(O)c([N+](=O)[O-])c1)c1ccc(O)c([N+](=O)[O-])c1	none (no result: LANA-H2B inh, proCasp3 act, Yeast superoxide, proCasp7 act)
O=C1C(C2=C(O)c3ccccc3C2=O)=Nc2ccccc21	ASAP1 inh 39
COC(=O)[C@]12C[C@H](CC(=O)NCCCCc3ccccc3)C(=O)N(CCC3=CCCCC3)C1=C[C@H](C(C)(C)C)O[C@@H]2C	none (no result: LANA-H2B inh, proCasp3 act, Yeast superoxide, proCasp7 act)
Cc1ccc(NC(=O)CS(=O)(=O)c2cn(CC(=O)N3CCOCC3)c3ccccc23)cc1	LANA-H2B inh 18
O=C(NCCc1ccc(Cl)cc1)c1cnccn1	LANA-H2B inh active
CC(C)CCNC(=O)c1ccc(Cl)c(NC(=O)c2ccccc2F)c1	none
CC(C)c1onc(C(=O)N2CCCCCC2)c1[N+](=O)[O-]	LANA-H2B inh 33
CCCCCn1nc(-c2ccccc2)c2nc3ccccc3nc21	LANA-H2B inh 30
CCOc1ccccc1CN1CCNC(=O)C1CC(=O)NCCc1ccccn1 (stereo not drawn)	LANA-H2B inh 99
COc1ccc(Cl)cc1NC(=O)c1ocnc1C	LANA-H2B inh 18
O=C(C(=O)N1CCC(CNC(=O)c2cccnc2Cl)CC1)c1cc2ccccc2o1	none (no result: LANA-H2B inh, proCasp3 act, Yeast superoxide, proCasp7 act)
NC(=O)c1ncn([C@@H]2O[C@H](C(=O)N[C@H](Cc3ccccc3)C(=O)O)[C@@H](O)[C@H]2O)n1	none (no result: LANA-H2B inh, proCasp3 act, Yeast superoxide, proCasp7 act)
CCN(CCO)CC1CCCC2CCCCC21 (stereo not drawn)	none (no result: LANA-H2B inh, proCasp3 act, Yeast superoxide, proCasp7 act)
O=C(CC1C(=O)NCCN1Cc1cccc(F)c1)NCCCN1CCCC1=O (stereo not drawn)	LANA-H2B inh 15
COc1ccc(N/C=C/C(=O)c2ccc(Cl)cc2)cc1	LANA-H2B inh 33
COc1ccccc1C(=O)C1Nc2ccccc2-c2nnc(SC)nc2O1 (stereo not drawn)	LANA-H2B inh 21
CCN(CC)CCNC(=O)C(=O)Nc1cc2c3c(c1)CCC(=O)N3CCC2	LANA-H2B inh 0.9
O=c1[nH][nH]c(=O)c2cc([N+](=O)[O-])ccc12	LANA-H2B inh 40
CC(=O)Nc1ccc(N(C(=O)c2ccco2)C(C(=O)NC2CCCCC2)c2ccccc2)cc1 (stereo not drawn)	LANA-H2B inh 10.0
O=C1OC(CC(=O)N(Cc2nnc(-c3ccccc3Cl)o2)C2CC2)c2ccccc21 (stereo not drawn)	LANA-H2B inh 20
COc1ccc(CNc2oc(-c3cccc4ccccc34)nc2C#N)cc1	none
CC1OC(OC2C(Oc3c(-c4ccc(O)cc4)oc4cc(O)cc(O)c4c3=O)OC(COC3O[C@@H](C)[C@H](O)[C@@H](O)C3O)C(O)C2O)C(O)C(O)C1O (stereo partly drawn)	none
CC(C)Oc1cc(F)ccc1-c1cc(C(=O)NCC2CCCCC2)[nH]n1	none (no result: LANA-H2B inh, proCasp3 act, Yeast superoxide, proCasp7 act)
COc1ccccc1NC(=O)COC(=O)C12CC3CC(CC(Cl)(C3)C1)C2	none
CC1CCCCC12NC(=S)N(c1ccccc1)N2 (stereo not drawn)	none
C#C[C@]1(O)CCC2C3CCC4=Cc5oncc5CC4(C)C3CCC21C (stereo partly drawn)	LANA-H2B inh 13
COc1ccc(CCC(=O)OCC(=O)NC2CCCC2)cc1OC	none (no result: LANA-H2B inh, proCasp3 act, Yeast superoxide, proCasp7 act)
